Source: PubChem BioAssay
The list is not random: actives were taken first. Their share in the collection is about 1.5%.
Rpn11 block = blocks the human proteasome subunit Rpn11. O00487. human 26S proteasome, Ub4-pepOG fluorescence polarization; 20S core pre-blocked with epoxomicin. calls only at 20 µM. 360,000 tested, 0.59% active;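 active = inhibition at 20 µM, scaled to each plate's controls, above about 33%, limit read from the data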
Target sequence (O00487 whole entry, looked up): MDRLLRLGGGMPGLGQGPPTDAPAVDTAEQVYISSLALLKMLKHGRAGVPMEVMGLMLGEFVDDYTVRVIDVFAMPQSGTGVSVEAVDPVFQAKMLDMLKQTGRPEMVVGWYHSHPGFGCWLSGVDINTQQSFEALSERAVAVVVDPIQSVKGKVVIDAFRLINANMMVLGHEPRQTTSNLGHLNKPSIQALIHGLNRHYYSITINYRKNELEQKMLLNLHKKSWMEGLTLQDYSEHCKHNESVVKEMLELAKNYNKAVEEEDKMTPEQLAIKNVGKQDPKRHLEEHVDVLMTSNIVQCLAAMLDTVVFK
HNF4A DNA FP = change in binding of human HNF4 alpha to DNA; P41235; HNF4a-FITC DNA binding, fluorescence polarization, 1 h; activity change, % at 10 µM; 360,000 tested, 0.3% active; AID 1224865; in the data active = activity change above about 30%, passing the limit was not always enough
CSN inh = blocks human CSN-mediated cullin deneddylation; Q92905; Purified CSN, SCF-Nedd8-OG deneddylation, fluorescence polarization; inhibition, % at 12.5 µM; 360,000 tested, 0.38% active; AID 651999;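 active = pattern-corrected inhibition above about 35%, with an unprinted fluorescence ratio check between 0.5 and 1.5, limit read from the data, passing the limit was not always enough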
Target sequence (Q92905 whole entry, looked up, one chain of several): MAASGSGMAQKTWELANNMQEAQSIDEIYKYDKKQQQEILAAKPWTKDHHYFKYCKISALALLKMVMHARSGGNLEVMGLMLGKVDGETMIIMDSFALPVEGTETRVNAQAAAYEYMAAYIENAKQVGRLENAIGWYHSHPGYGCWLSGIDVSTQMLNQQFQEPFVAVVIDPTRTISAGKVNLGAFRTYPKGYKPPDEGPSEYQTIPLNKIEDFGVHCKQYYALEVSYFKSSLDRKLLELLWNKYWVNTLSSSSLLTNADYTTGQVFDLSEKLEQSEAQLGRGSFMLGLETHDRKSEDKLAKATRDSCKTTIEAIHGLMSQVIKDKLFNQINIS
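Schedule: reaction 90 min, room temperature / Assay system: HEK293T-derived human Csn5 enzyme / Input: Csn5 at 0.24 nM final / Measure: inhibition of Csn5 cleavage, % / Control set: substrate-only high control, full reaction low control / Technique: fluorescence polarization of the substrate / Buffer or medium: Tris/NaCl/DTT buffer, pH 7.5 / Reagent: SCFSkp2-Nedd8OG substrate at 10 nM final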
TPT1 inh = blocks Candida albicans tRNA 2'-phosphotransferase | recombinant caTPT1, FP RNA substrate dephosphorylation | inhibition, % at 5 µM | 300,000 tested, 0.81% active;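 active = inhibition above the mean of all tested compounds plus 3 SD, set per screening campaign, cut at about 24% in these data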
Rpn11 inh conf = Rpn11 inhibition confirmation, single concentration; 1,900 tested, 29% active; shares compounds with Rpn11 block; purified human 26S proteasome, Ub4-pepOG fluorescence polarization; proteasome pretreated with epoxomicin; inhibition, % at 20 µM
MMP-2 counter-1 = blocks human MMP-2, flagging nonselective RPN11 hits. 1,900 tested, 4% active. recombinant MMP-2, FRET peptide cleavage fluorescence. inhibition, % at 20 µM. shares compounds with Rpn11 block;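 also: human MMP-2 activated beforehand with APMA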
Thrombin inh = thrombin (bovine) inhibition counter-screen; AID 602333; bovine thrombin cleavage of Ub4-pepOG, fluorescence polarization; inhibition, % at 20 µM; shares compounds with Rpn11 block; 1,900 tested, 13% active;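 active = mean inhibition at least 40% at 20 µM, or signal 3 deviations below plate average, so some actives read negative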
CSN5 deneddyl = validation of inhibitors of human CSN-mediated cullin deneddylation; AID 720654; inhibition, % at 16.6 µM; Csn5 deneddylation of SCF-Nedd8OG, fluorescence polarization, 90 min; shares compounds with CSN inh; 540 tested, 62% active; in the data active = inhibition above about 50%
MMP-2 counter-2 = MMP-2 (human) inhibition, counter-screen for CSN hits; inhibition, % at 16.6 µM; recombinant MMP-2, FRET substrate fluorescence, 60 min; 540 tested, 33% active; shares compounds with CSN inh;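 active = corrected plate-normalized z-score of 5 or more, or -5 or less, or inhibition of 15% or more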
Thrombin cntr = counter-screen for CSN deneddylation inhibitors: bovine thrombin inhibition. shares compounds with CSN inh. bovine thrombin cleavage of Ub4-pepOG, fluorescence polarization. inhibition, % at 16.6 µM. 540 tested, 49% active;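 active = inhibition at or above a set limit, with a fluorescence interference ratio between 0.5 and a set maximum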
HNF4A confirm = change in binding of human HNF4 alpha to DNA, retest; AID 1224897; activity change, % at 12.5 µM; 210 tested, 99% active; shares compounds with HNF4A DNA FP; HNF4A-FITC DNA binding, fluorescence polarization, 1 h; call rule not given here
Large screens that a line does not name were inactive (follow-up assays come after a bar, where shown). Rule as the data show it, unless noted: active = inhibition above about 40%; inactive = the rest.

COC(=O)c1c(NC(=O)COC(=O)c2ccccc2O)sc2c1CCCCC2	none
Cn1c(=O)c(=O)n(C)c2cc(S(=O)(=O)N3CCc4ccccc43)ccc21	HNF4A DNA FP 43 | HNF4A confirm 47
Cn1cncc1C#Cc1ccc2cc(C(C)(C)O)oc(=O)c2c1	none (no result: TPT1 inh)
O=C1NC(=Nc2ccc3ccccc3c2)S/C1=C/c1ccco1	Rpn11 block active, CSN inh 67.4 | Rpn11 inh conf inactive | MMP-2 counter-1 inactive | Thrombin inh inactive | CSN5 deneddyl 85.2 | MMP-2 counter-2 inactive | Thrombin cntr 17.6
O=C(CN1C(=O)/C(=C/c2ccco2)SC1=S)Nc1ccc(O)c(C(=O)O)c1	Rpn11 block active, CSN inh 56.2 | Rpn11 inh conf inactive | MMP-2 counter-1 inactive | Thrombin inh inactive | CSN5 deneddyl 56.7 | MMP-2 counter-2 21.3 | Thrombin cntr inactive
COc1ccc(-c2nc(SCC(=O)Nc3nccs3)c(-c3ccc(Cl)cc3)[nH]2)cc1	none
COc1ccccc1-n1cnc2c(c1=O)c1nc3ccccc3nc1n2-c1ccc(C)cc1	Rpn11 block active, CSN inh 47.3 | Rpn11 inh conf inactive | MMP-2 counter-1 inactive | Thrombin inh inactive | CSN5 deneddyl 98.9 | MMP-2 counter-2 inactive | Thrombin cntr inactive
O=C(C[C@@H]1C[C@H]2c3cc(NC(=O)C4CCC4)ccc3O[C@H]2[C@@H](CO)O1)NCc1ccc(-c2ccccc2)cc1	none (no result: TPT1 inh)
O=C1NN(c2ccc(Cl)cc2)C(=O)/C1=C\c1ccc(-c2cccc(C(=O)O)c2)o1	Rpn11 block active, CSN inh 36.5 (no result: TPT1 inh) | Rpn11 inh conf 141.9 | MMP-2 counter-1 inactive | Thrombin inh inactive | CSN5 deneddyl inactive | MMP-2 counter-2 15.4 | Thrombin cntr 24.1
NS(=O)(=O)c1ccc(NC(=O)c2cccc(N3C(=O)c4ccccc4C3=O)c2)cc1	Rpn11 block active | Rpn11 inh conf 82 | MMP-2 counter-1 inactive | Thrombin inh inactive
O=C(N/N=C/c1ccncc1)c1cccc(S(=O)(=O)Nc2ccc(Cl)cc2)c1	Rpn11 block active, CSN inh 72.3 | Rpn11 inh conf 139.4 | MMP-2 counter-1 46.1 | Thrombin inh inactive | MMP-2 counter-2 34.8 | Thrombin cntr inactive
COc1cc(C)c2c(c1C=O)Oc1c(c(C)c(O)c3c1C(O)OC3=O)OC2=O (centres undefined)	Rpn11 block active, CSN inh 38.0 | Rpn11 inh conf inactive | MMP-2 counter-1 inactive | Thrombin inh inactive | CSN5 deneddyl inactive | MMP-2 counter-2 inactive | Thrombin cntr inactive
CC(=O)Nc1ccc(C(=O)Nc2cccc(-c3cnc4ccccc4n3)c2)cc1	Rpn11 block active, HNF4A DNA FP 48, CSN inh 86 (no result: TPT1 inh) | Rpn11 inh conf inactive | MMP-2 counter-1 inactive | Thrombin inh inactive | HNF4A confirm 60
N#CC1=C(N)N(c2ccc(F)cc2)C2=C(C1c1ccc(O)cc1)S(=O)(=O)CC2 (centres undefined)	HNF4A DNA FP 55, CSN inh 43 (not shown: Rpn11 block, TPT1 inh) | HNF4A confirm 52
COc1ccc(-n2nc(C(=O)NCC(=O)NC(C)C)c3ccccc3c2=O)cc1Cl	none
CN1/C(=C\P(=O)(N(C)C)N(C)C)C(C)(C)c2ccccc21	Rpn11 block active, HNF4A DNA FP 39 | Rpn11 inh conf inactive | MMP-2 counter-1 inactive | Thrombin inh inactive | HNF4A confirm 43
CCOc1ccc(NC(=S)N2CCC(C(=O)c3ccc(OC)cc3)CC2)cc1	none (no result: TPT1 inh)
O=C(/C=C\Nc1ccc2c(c1)OCO2)c1ccc2c(c1)OCO2	Rpn11 block active, HNF4A DNA FP 81 | Rpn11 inh conf inactive | MMP-2 counter-1 inactive | Thrombin inh inactive | HNF4A confirm 85
Cc1c(C(=O)N2CCCC2)c(S(=O)(=O)NCCc2ccccc2)c(C)n1C	none
Cc1c2cc[n+](CCN3CCCCC3)cc2c(C)c2c1[nH]c1ccc(O)cc12	Rpn11 block active, CSN inh 100.1 (no result: TPT1 inh) | Rpn11 inh conf 68.8 | MMP-2 counter-1 41.8 | Thrombin inh inactive | CSN5 deneddyl inactive | MMP-2 counter-2 93.1 | Thrombin cntr 40.1
CCNC(=O)C1(C)CCN(C(=O)c2ccc(F)c(Cl)c2)C1 (centres undefined)	none (no result: TPT1 inh)
COc1cc(C(=O)OCC(=O)N2CCC(C)CC2)cc2c1OCCO2	none (no result: TPT1 inh)
COc1cc(C(=O)OCc2nc3ccsc3c(=O)[nH]2)c([N+](=O)[O-])cc1OC	none
CCN(C(=O)COC(=O)C1=COCCO1)c1c(N)n(Cc2ccccc2)c(=O)[nH]c1=O	none (no result: TPT1 inh)
Cc1ccc(S(=O)(=O)c2c(N)n(CCC(C)C)c3nc4ccccc4nc23)cc1	none
CC(Nc1nc(-c2ccc(F)cc2)cs1)c1nc2cc(Cl)c(Cl)cc2n1CCCO (centres undefined)	none
Cc1ccc(Cn2c(C(C)Nc3nc(-c4ccc(C)cc4)cs3)nc3cc(Cl)c(Cl)cc32)cc1 (centres undefined)	Rpn11 block active, CSN inh 38.2 | Rpn11 inh conf 65.1 | MMP-2 counter-1 51.0 | Thrombin inh inactive | CSN5 deneddyl 55.0 | MMP-2 counter-2 15.1 | Thrombin cntr inactive
CCn1nnnc1SCC(=O)N1N=C(c2cccs2)CC1c1cccs1 (centres undefined)	none (no result: TPT1 inh)
Cc1cc(=O)oc2cc(OCc3ccc(C(=O)OCC(=O)N(C)C4CCS(=O)(=O)C4)cc3)ccc12 (centres undefined)	none
COC(=O)[C@H](Cc1ccccc1)N1C/C=C\COc2c(Cl)cc(Cl)cc2S1(=O)=O	none (no result: TPT1 inh)
CN1C=CC(=CC=C2C=CC(=O)C=C2)C=C1	Rpn11 block active, HNF4A DNA FP 54 | Rpn11 inh conf 43 | MMP-2 counter-1 inactive | Thrombin inh inactive | HNF4A confirm 48
